Source: PubChem (several laboratories)
Sampled rows, rich in hits. Any-hit rate of the full collection: about 1.9%.
GPR7 antag – GPR7 receptor antagonists, primary screen, cell-based, fluorescence, single concentration; Neuropeptides B/W receptor type 1 (Homo sapiens), P48145; GPR7-expressing cells, fluorescence antagonist assay; inhibition, % at 4.4 µM; 290,000 compounds, 1.1% hits; in the data active = inhibition above about 16%, passing the limit was not always enough;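 note: cells stimulated with the agonist NPW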
FID counter – compounds displacing fluorescent DNA intercalator, primary screen, artefact control for HCV NS3 helicase inhibitor project, biochemical, FID fluorescence; 290,000 compounds, 0.17% hits; inhibition, % at 7.9 µM; AID 1845, 2009; DNA fluorescent intercalator displacement; in the data active = inhibition above about 37%;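 note: higher means more ethidium bromide displaced from hairpin DNA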
NS3 helicase inh – inhibitors of HCV NS3 helicase, primary screen, biochemical, Cy5 molecular beacon fluorescence | Hepatitis C virus NS3 helicase | NS3 helicase DNA unwinding | inhibition, % at 10.9 µM | 290,000 compounds, 0.56% hits;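 active = inhibition above the mean of all tested compounds plus 3 SD, set per campaign, cut at about 35% in these data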
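Assay system: hepatitis C virus NS3 helicase domain fragment enzyme. Also added: annealed dual-labelled DNA beacon duplex, ATP-started. Timing: 1 h reaction at 25 °C, ATP-initiated. Technique: Cy5 fluorescence at 0 and 60 min, beacon hairpin quenching. Evaluation: % inhibition of unwinding. Replication: one well per compound.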
p-CIP stab down – p/CIP-EGFP fusion destabilizers, primary screen, fluorescence, F442A cells; Q05BA5; 16 h; decrease of EGFP signal, % at 10 µM; 290,000 compounds, 0.01% hits; AID 1984, 2009;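 active = EGFP signal decrease of at least 30% at 10 µM or well 3 SD below plate mean, unless failing retest; inactive = the rest, including hits failing retest or dose response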
Target sequence (Q05BA5 1-1403): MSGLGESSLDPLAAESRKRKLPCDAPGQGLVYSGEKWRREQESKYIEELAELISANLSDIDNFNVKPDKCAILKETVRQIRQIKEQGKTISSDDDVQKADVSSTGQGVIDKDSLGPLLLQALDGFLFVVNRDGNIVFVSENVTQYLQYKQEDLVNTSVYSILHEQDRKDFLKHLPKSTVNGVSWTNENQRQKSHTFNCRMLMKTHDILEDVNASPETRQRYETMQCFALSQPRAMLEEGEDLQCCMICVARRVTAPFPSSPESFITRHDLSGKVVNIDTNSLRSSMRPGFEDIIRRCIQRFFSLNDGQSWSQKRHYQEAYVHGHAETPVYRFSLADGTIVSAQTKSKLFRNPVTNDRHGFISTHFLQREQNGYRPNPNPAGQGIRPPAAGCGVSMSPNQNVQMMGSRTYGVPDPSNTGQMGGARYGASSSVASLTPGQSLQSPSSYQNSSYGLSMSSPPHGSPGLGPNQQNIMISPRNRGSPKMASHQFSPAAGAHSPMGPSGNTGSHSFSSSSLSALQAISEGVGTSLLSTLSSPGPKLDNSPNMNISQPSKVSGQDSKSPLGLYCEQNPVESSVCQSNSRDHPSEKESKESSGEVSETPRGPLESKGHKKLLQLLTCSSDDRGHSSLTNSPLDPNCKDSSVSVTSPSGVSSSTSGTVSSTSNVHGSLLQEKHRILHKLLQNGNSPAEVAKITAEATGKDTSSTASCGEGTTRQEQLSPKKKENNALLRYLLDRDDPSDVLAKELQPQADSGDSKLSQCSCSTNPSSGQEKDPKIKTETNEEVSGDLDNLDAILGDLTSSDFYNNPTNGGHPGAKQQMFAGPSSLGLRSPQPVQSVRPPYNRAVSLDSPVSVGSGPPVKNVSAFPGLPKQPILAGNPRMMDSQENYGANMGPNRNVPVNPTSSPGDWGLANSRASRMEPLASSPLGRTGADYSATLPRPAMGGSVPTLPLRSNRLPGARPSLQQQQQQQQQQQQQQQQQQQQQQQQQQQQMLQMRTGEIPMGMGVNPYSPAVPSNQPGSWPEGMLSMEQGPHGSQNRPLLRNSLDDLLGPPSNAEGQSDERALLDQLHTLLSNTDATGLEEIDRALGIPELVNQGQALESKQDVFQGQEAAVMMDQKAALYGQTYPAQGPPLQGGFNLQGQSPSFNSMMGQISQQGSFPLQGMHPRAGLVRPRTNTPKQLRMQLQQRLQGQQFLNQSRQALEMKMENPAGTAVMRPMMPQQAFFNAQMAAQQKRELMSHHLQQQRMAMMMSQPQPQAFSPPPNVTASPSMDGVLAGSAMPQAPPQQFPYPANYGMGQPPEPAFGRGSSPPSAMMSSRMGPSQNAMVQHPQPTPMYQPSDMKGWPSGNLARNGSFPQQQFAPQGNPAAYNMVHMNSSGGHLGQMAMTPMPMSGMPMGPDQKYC
HCV core dimer – inhibitors of HCV core protein dimerization, primary screen, biochemical, TR-FRET, high-throughput | inhibition, % at 5 µM | 300,000 compounds, 0.33% hits | TR-FRET GST/Flag-core106 dimerization, 1536-well;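 active = inhibition above the mean of all tested compounds plus 3 SD, set per screening campaign, cut at about 45% in these data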
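Assay system: GST-tagged and Flag-tagged HCV core protein residues 1-106 / Times: compound-protein-antibody incubation 4 h at 22.5 °C / Signal: time-resolved FRET, ex 340 nm, em 617 and 671 nm / Evaluation: % inhibition based on acceptor/donor emission ratio / Benchmarks: wells lacking GST-core106 and wells with excess unlabelled core106 / Repeats: singlicate, one well per compound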
GPR7 antag conf – GPR7 receptor antagonists, confirmation, cell-based, fluorescence, single concentration; inhibition, % at 4.4 µM; GPR7-expressing cells, calcium fluorescence antagonist mode; 2,400 compounds, 52% hits; shares compounds with GPR7 antag; in the data active = inhibition above about 24%;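 note: stimulated with the GPR7 agonist NPW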
MCHR1 antagonist – MCHR1 antagonists in cells, counter-screen for GPR7 antagonist project, cell-based, fluorescence, human; shares compounds with GPR7 antag; MCHR1-expressing cells, fluorescence antagonist assay; inhibition, % at 4.4 µM; 2,400 compounds, 62% hits; AID 2148, 2009; in the data active = inhibition above about 22%
Of the large screens only hits and unclear results are named; the others gave an inactive call (follow-up assays come after a bar, where shown); ! = not active in a repeat.

CCS(=O)(=O)c1nc(S(=O)(=O)c2ccc(C)cc2)c(N2CC(C)OC(C)C2)s1 (configuration not stated)	none
O=C(C1=C(O)C(=O)N(c2ncccn2)C1c1ccc(Cl)c(Cl)c1)c1ccco1 (configuration not stated)	none
CCOc1ccc(S(=O)(=O)NC2CCCCCC2)cc1	none
CCN1C(=O)c2cccc3c(N)ccc(c23)C1=O	none
Cc1ccc(C)c(N(C(=O)c2ccco2)C(C(=O)NC2CCCC2)c2ccco2)c1 (configuration not stated)	none
CN(C)CCCNc1nc2sc3c(c2c(=O)n1CCc1ccccc1)CCCCC3	GPR7 antag 29.1 | GPR7 antag conf 51.1 | MCHR1 antagonist 64.8
Cc1ccc(OCC(=O)Nc2ccc3c(c2)C(=O)NC3=O)cc1	GPR7 antag 28 | GPR7 antag conf 40 | MCHR1 antagonist 35
Oc1ccc(Br)cc1CNc1cccc2cccnc12	none
COc1ccc(Cn2c(CCC(=O)NCCC(C)C)nc3ncccc3c2=O)cc1	none
O=C(c1cccc(S(=O)(=O)Nc2ccccc2Cl)c1)N1CCC1	none (no result: GPR7 antag, FID counter, NS3 helicase inh, p-CIP stab down)
CCOc1ccc(CCNC(=O)CSc2ncn[nH]2)cc1OCC	none
O=c1c(Cl)c(Cl)cnn1Cc1nnc(-c2ccc(Cl)cc2)o1	none (no result: HCV core dimer)
CCN(c1ccc(OC)cc1)S(=O)(=O)c1ccc(-c2cc(C)no2)s1	GPR7 antag 23.7 | GPR7 antag conf inactive | MCHR1 antagonist 56.4
CC(C)(C)c1ccc(Cn2nnc3c(=O)[nH]c(C4CCN(C(=O)c5ccco5)CC4)nc32)cc1	none (no result: HCV core dimer)
O=C(c1ccc(Cl)cc1)C(CN1CCCC1)c1ccccc1 (configuration not stated)	GPR7 antag 74 | GPR7 antag conf 46 | MCHR1 antagonist 87
CCOC(=O)c1c(-c2ccccc2)oc2ccc(OCC(O)CNCCN(C)C)cc12 (configuration not stated)	GPR7 antag 72.3, FID counter 51.1 | GPR7 antag conf 60.0 | MCHR1 antagonist 69.3
CC(OC(=O)CCCNC(=O)c1ccc(Cl)cc1)C(=O)N(C)Cc1ccccc1 (configuration not stated)	GPR7 antag 35 | GPR7 antag conf inactive | MCHR1 antagonist inactive
Cc1ccccc1NC(=O)c1cccc(S(=O)(=O)Oc2ccc([N+](=O)[O-])cc2)c1	GPR7 antag 27 | GPR7 antag conf 44 | MCHR1 antagonist 42
C=CCNCCCOc1ccc(Cl)cc1C(C)(C)C	GPR7 antag 25 | GPR7 antag conf 25 | MCHR1 antagonist 37
Cc1c2ccccc2nc2ccccc12	none (no result: GPR7 antag, FID counter, NS3 helicase inh, p-CIP stab down)
C/C(=N/NC(=O)CCc1ccccc1)c1ccc2c(c1)OCO2	GPR7 antag 26 (no result: HCV core dimer) | GPR7 antag conf inactive | MCHR1 antagonist inactive
CCCCN(CCCC)S(=O)(=O)c1ccc(NC(=O)c2ccc([N+](=O)[O-])cc2Cl)cc1	GPR7 antag 23 | GPR7 antag conf 50 | MCHR1 antagonist 73
Cc1nn(-c2ccc(F)cc2)c(Cl)c1/C=C(\CC(=O)O)c1nc2ccccc2s1	GPR7 antag 31 | GPR7 antag conf inactive | MCHR1 antagonist inactive
O=C(c1ccc2c(=O)n3c(nc2c1)CCCCC3)N1CCN(c2cccc(Cl)c2)CC1	none
COC(=O)Cn1c(=O)c2c(nc3n2CCCN3CCc2ccccc2)n(C)c1=O	none
Cc1cc(Cl)ccc1OCC(=O)N1CCN(c2ncccn2)CC1	GPR7 antag 24 | GPR7 antag conf inactive | MCHR1 antagonist inactive
Clc1ccc(C2=CC(c3ccco3)n3ncnc3N2)cc1 (configuration not stated)	none
O=C(c1ccccc1F)N(NC(=O)C(O)(c1ccccc1)c1ccccc1)c1ccccc1	GPR7 antag 35 | GPR7 antag conf 36 | MCHR1 antagonist 31
O=C(NCCOC(=O)c1ccccc1)c1ccc([N+](=O)[O-])cc1	none
Cc1ccc(-c2noc(CCC(=O)NCCCN3CCN(c4ccc(F)cc4)CC3)n2)cc1	none
Cc1ccc(S(=O)(=O)N(C)c2ccc(OCC(=O)Nc3cccc(-n4cnnn4)c3C)cc2)cc1	GPR7 antag 22 | GPR7 antag conf inactive | MCHR1 antagonist 33
O=C(NC1(C(=O)NC2CCCCC2)CCCCC1)c1ccc2c(c1)OCO2	none
COc1ccccc1NC(=O)c1c(NC(=O)c2ccco2)sc2c1CCC2	none
O=C(CNS(=O)(=O)c1ccccc1)OCC(=O)c1ccc(OC(=O)c2ccccc2)cc1	GPR7 antag 24 | GPR7 antag conf 26 | MCHR1 antagonist 39
Cc1ccc(Cl)cc1N1CCN(C(=O)C2CCC(=O)N(C3CCCCCC3)C2)CC1 (configuration not stated)	GPR7 antag 25.9 | GPR7 antag conf 36.6 | MCHR1 antagonist 55.3
CCOC(=O)c1ccc(Nc2nc(C)nc3c2nnn3Cc2ccccc2)cc1	none
CN(C)CCCNC(=S)Nc1ccc(-c2ccccc2)cc1	none
Cc1cc(Cl)ccc1NC(=S)NCc1ccccc1	none
CN(C)S(=O)(=O)c1ccc(C(=O)NCc2nnc(SCC(=O)N3CCCC3)o2)cc1	none
O=C(CCC1CCCCC1)NCCN1C2=NC[C@@H](Cc3ccccc3)N2C[C@H]1Cc1ccc(O)cc1	GPR7 antag 46 | GPR7 antag conf 55 | MCHR1 antagonist 30
Clc1ccc(OCCOCCN2CCc3ccccc3C2)c(Cl)c1	GPR7 antag 30 | GPR7 antag conf inactive | MCHR1 antagonist 30
COc1cc(-c2noc(C)c2-c2ccc(N(C)C)nc2)cc(OC)c1OC	GPR7 antag 60 | GPR7 antag conf 69 | MCHR1 antagonist 67
Cc1ccc(C)c(C(=O)C(C)Sc2nc3nn(-c4ccccc4)c(=O)c-3c3n2CCCCC3)c1 (configuration not stated)	none
Cn1cc(CN2CCCC(C(=O)Nc3ccc(-c4cccc(F)c4)cc3)C2)cn1 (configuration not stated)	GPR7 antag 39.1 | GPR7 antag conf 42.0 | MCHR1 antagonist 64.5
Cc1ccc2nc(C)c3c(c2c1)N(c1ccc(F)cc1)CC3	GPR7 antag 34.9 | GPR7 antag conf 42.4 | MCHR1 antagonist 31.0
CN[C@H]1CC[C@@H](c2ccc(Cl)c(Cl)c2)c2ccccc21	GPR7 antag 35! (no result: FID counter) | GPR7 antag conf 51 | MCHR1 antagonist 49
Cc1nc2ccccc2n1CC(O)COc1ccc(Br)cc1 (configuration not stated)	none
